# Source: PubChem
# Most compounds without a hit are left out; they make up all but 0.92% or so of the library.
# MLL AF4-AF9 inh: inhibitors of AF4 peptide binding to AF9, primary screen, biochemical, AlphaScreen, biotin-AF4 peptide, FLAG-AF9, single point; Protein AF-9 (Homo sapiens), P42568; inhibition, % at 10 µM; 350,000 compounds, 0.47% hits; AID 651704, 2012;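 active = every replicate reaching a set inhibition limit, whatever the replicate mean, cut at about 25% in these data; inconclusive = mean inhibition reaches that limit but some replicates miss it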;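 also: 0% = plate neutral control median and 100% = total signal loss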
# Target sequence (P42568 whole entry, looked up): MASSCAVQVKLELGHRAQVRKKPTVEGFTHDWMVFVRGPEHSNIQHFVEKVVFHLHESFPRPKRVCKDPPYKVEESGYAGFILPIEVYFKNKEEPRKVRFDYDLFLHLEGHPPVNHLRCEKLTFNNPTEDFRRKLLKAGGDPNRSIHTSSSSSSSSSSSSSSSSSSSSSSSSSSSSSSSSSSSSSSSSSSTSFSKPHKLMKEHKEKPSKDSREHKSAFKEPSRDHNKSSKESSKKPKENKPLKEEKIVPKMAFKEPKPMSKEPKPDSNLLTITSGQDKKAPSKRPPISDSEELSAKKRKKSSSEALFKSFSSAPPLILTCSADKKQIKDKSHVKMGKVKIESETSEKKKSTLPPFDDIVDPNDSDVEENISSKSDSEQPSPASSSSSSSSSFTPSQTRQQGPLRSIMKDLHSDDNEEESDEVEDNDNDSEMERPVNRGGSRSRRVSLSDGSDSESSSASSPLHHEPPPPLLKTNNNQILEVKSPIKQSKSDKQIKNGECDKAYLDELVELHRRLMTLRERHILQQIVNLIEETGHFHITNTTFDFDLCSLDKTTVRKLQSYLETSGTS
# RAD52 anneal inh: RAD52 DNA annealing inhibitors, primary screen, biochemical, FRET, single point, set 2. DNA repair protein RAD52 homolog (Homo sapiens), P43351. recombinant RAD52 DNA annealing, FRET fluorescence. inhibition, % at 18.7 µM. 360,000 compounds, 0.46% hits. AID 651710, 2012;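 active = every replicate showing at least 50% inhibition; inconclusive = mean inhibition at least 50% but not in every replicate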
# RAD54 branch: inhibitors of human RAD54 branch migration, primary screen, biochemical, fluorescence, single point. DNA repair and recombination protein RAD54-like (Homo sapiens), Q92698. 360,000 compounds, 0.14% hits. inhibition, % at 10.4 µM. RAD54 Holliday junction branch migration, FAM/BHQ fluorescence;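 active = mean normalized replicate activity at least 40 and at least half of replicates scoring 40 or more; inconclusive = only one of the two criteria met; inactive = mean below 40 and under half of replicates reaching 40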;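 also: 0% = median of neutral control wells and 100% = median of positive control wells; inhibitors cause a drop in the FAM fluorescence signal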
# FN deposition inh: inhibitors of fibronectin matrix deposition, primary screen, AH1F cells, Alexa488-fibronectin fluorescence, plate reader. AH1F fibroblasts, overnight. inhibition, % at 12.6 µM. 350,000 compounds, 0.086% hits. AID 743247, 2014;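 active = mean inhibition across replicates of 30% or more, regardless of how many single replicates reach that level; inconclusive = mean under 30% yet at least half of replicates reach 30%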;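 also: positive control wells lacked labelled fibronectin entirely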
#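 Material: AH1F fibroblast monolayer depositing Alexa488-labelled fibronectin into matrix | Input: 10000 AH1F cells/well | Medium: DMEM plus 2% serum, read in PBS | Reagent: Alexa488-fibronectin, 24 nM final in well | Compound dosing: One dose per compound, pinned | Schedule: 1 h adhesion, overnight exposure | Measured by: Fluorescence at 485 nm excitation, 525 nm emission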
# Glyco luc inh: increase of ERlucT glycosylation luciferase signal, primary screen, N-linked glycosylation inhibitor project, D54 ERlucT cells, luminescence, set 2; 360,000 compounds, 0.23% hits; reporter increase, % at 12.5 µM; D54 ERlucT glycosylation luciferase reporter, 24 h; percent of 100 nM tunicamycin response;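 active = mean luciferase reporter signal, scaled so untreated is 0 and the glycosylation-blocking control 100, at or above a set limit in every replicate; inconclusive = mean reaches the limit but not every replicate does; inactive = mean below the limit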;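 also: luciferase carries N-glycosylation sites so blocking glycosylation raises the light; 0% = median of neutral control wells and 100% = median of 100 nM tunicamycin wells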
# Starred values were filed as active, the others as inactive; ? = inconclusive; . = no result shown; ! = not active in a repeat.
SMILES,MLL AF4-AF9 inh,RAD52 anneal inh,RAD54 branch,FN deposition inh,Glyco luc inh
C[C@@H]1CN([C@@H](C)CO)S(=O)(=O)c2ccc(-c3cccnc3)cc2O[C@@H]1CN(C)C(=O)c1ccc2c(c1)OCO2,.,-5,4,-5,.
CN(C)C(=O)C[C@H]1CC[C@H]2[C@@H](COc3ccc(NC(=O)c4ccc(F)c(F)c4)cc3C(=O)N2C)O1,0,5,10,11,.
CCS(=O)(=O)NCC[C@@H]1CC[C@@H](NC(=O)Cc2ccccn2)[C@H](CO)O1,-5,-41,-6,-8,.
CC(OC(=O)c1ccc(Cl)c(S(=O)(=O)Nc2ccc(F)cc2)c1)C(=O)NC(N)=O (centres undefined),40*,-6,-11,-9,-1
O=C(C1CCCC1)N1CC(=O)N2[C@H](C1)[C@H](c1ccc(-c3cccnc3)cc1)[C@@H]2CO,-3,-5,.,-2,.
O=C(C[C@@H]1CC[C@H]2[C@@H](COC[C@@H](O)CN2S(=O)(=O)c2ccc(Cl)cc2)O1)NCC1CCCCC1,34*,42,-4,-7,.
CCCC1=Nc2cc(C(=O)NCCCN3CCN(C)CC3)ccc2Sc2ccccc21,17,47,2,14,-2
COc1cccc(CN2CC3(C2)CN(C(=O)C2CC2)[C@H](CO)c2c3c3ccc(OC)cc3n2C)c1,27*,.,.,.,.
CN(C)CCN(C(=O)c1ccc2c(c1)OCCO2)c1nc2cc3c(cc2s1)OCO3,10,0,34,.,-5
Cc1cccc(S(=O)(=O)N2CCCCN3[C@H](C2)[C@H](c2ccc(-c4ccccc4)cc2)[C@@H]3CO)c1,-5,-20,5,.,.
Cc1ccccc1/C=C/C(=O)c1ccc([N+](=O)[O-])o1,3,-15,.,42*,.
O=C(N[C@H]1CC[C@H](CCNS(=O)(=O)c2ccc(F)cc2)O[C@@H]1CO)c1cnccn1,-2,-11,-3,2,.
CS(=O)(=O)N1CC2(C1)[C@H](c1ccccc1)[C@H](CO)N2C(=O)c1ccccc1,-2,-2,.,.,.
Cc1ccc(-c2cc(NC(=O)CCl)n(-c3ccccc3)n2)cc1,.,.,11,-13,21
COc1ccc2c3c(n(C)c2c1)[C@H](CO)N(C)CC31CN(C(=O)CN2CCOCC2)C1,4,7,.,.,.
C=CC[n+]1c(-c2ccc(Cl)cc2Cl)csc1Nc1ccc(NC(C)=O)cc1,44*,-16,.,-3,-11
CNC(=O)C[C@H]1CC[C@H]2[C@@H](COc3ccc(NC(=O)c4cccs4)cc3C(=O)N2C)O1,.,.,6,1,.
CC1=CC(C)[C@H](/C=N/n2c(=O)[nH]c3c([nH]c4ccc(Br)cc43)c2=O)C(C)C1 (some centres undefined),-5,-27,-7,-5,37*
NC(=O)CC(NC(=O)Cc1ccc(Br)cc1)c1ccc(NCC2CC2)c([N+](=O)[O-])c1 (centres undefined),-3,-29,-4,-11,45*
CN1C(=O)c2cccc3c(S(=O)(=O)Nc4ccccn4)ccc1c23,.,.,.,.,41*
C[C@@H]1CCCCO[C@H](CN(C)CC2CC2)[C@@H](C)CN([C@H](C)CO)C(=O)c2cc(NC(=O)Nc3ccc4c(c3)OCO4)ccc2O1,25*,23,5,-1,.
CN(C)CCN(C(=O)c1ccc(S(=O)(=O)N(C)c2ccccc2)cc1)c1nc2cc3c(cc2s1)OCCO3,0,-5,23,6,-1
COc1ccccc1-c1nc2cc3ccccc3cc2nc1-c1ccccc1,26*,-13,.,12,2
NC(=O)C1CCN(C2=C(NS(=O)(=O)c3ccc(Br)cc3)C(=O)c3ccccc3C2=O)CC1,32*,0,0,-13,3
Cc1noc(C)c1NC(=O)N(C)C[C@H]1Oc2ccc(NC(=O)Nc3ccc(C(F)(F)F)cc3)cc2C(=O)N([C@@H](C)CO)C[C@@H]1C,3,-14,2,-11,.
SMILES,MLL AF4-AF9 inh,RAD52 anneal inh,RAD54 branch,FN deposition inh,Glyco luc inh
C[C@H]1CN([C@@H](C)CO)C(=O)c2cc(NC(=O)NC3CCCCC3)ccc2O[C@H]1CN(C)Cc1ccc(-c2ccccc2)cc1,-2,-1,3,.,.
OC1CCCN(Cc2ccc3ccc4cccc5ccc2c3c45)C1 (centres undefined),.,.,91*,.,57*
CCCNC(=O)N1CCC2(CC1)CN(Cc1ccc(F)cc1)[C@@H](CO)c1[nH]c3cc(OC)ccc3c12,-18,-21,.,.,.
NS(=O)(=O)c1cccc(NC(=O)CCN2C(=O)C3CCCCC3C2=O)c1 (centres undefined),-5,-13,-2,33*,1
Cc1ccccc1-c1ccc(C2[C@@H]3CN(C(=O)Nc4cccc(F)c4)C[C@H]2N3)cc1 (some centres undefined),4,72*!,.,3,.
C[C@@H](NC(=O)C[C@H]1C=C[C@@H](NC(=O)C2CCOCC2)[C@H](CO)O1)c1ccccc1,-1,-4,-2,.,.
CC(C)NC(=O)Nc1ccc2c(c1)C(=O)N([C@@H](C)CO)C[C@H](C)[C@H](CN(C)S(=O)(=O)c1ccc(F)cc1)OCCCC[C@@H](C)O2,-5,6,5,.,.
CC[n+]1ccccc1/C=C/c1ccc(N(C)C)cc1,4,-225,-54,-33,-5
CCN(CC)c1ccc(NC(=O)Nc2ccccc2)cc1,25*,-5,15,-1,-9
Cc1cc(C(=O)Nc2c(C)nn(Cc3c(Cl)cccc3Cl)c2C)no1,.,.,.,2,-11
Cc1cccc(S(=O)(=O)N2CCCCN3[C@H](CO)[C@@H](c4ccc(-c5ccccc5)cc4)[C@H]3C2)c1,7,53*,0,.,.
C[C@H](CO)N1C[C@H](C)[C@@H](CN(C)Cc2ccc(Oc3ccccc3)cc2)Oc2ccc(NC(=O)CCCN(C)C)cc2C1=O,21,16,9,.,.
Cc1ccccc1NS(=O)(=O)c1ccc2c3c(cccc13)C(=O)N2C,-1,3,4,1,42*
CN1CCN(c2nc(-c3ccc(C(C)(C)C)cc3)nc3ccccc23)CC1,11,-9,-2,-2,-20
C[C@@H]1CCCCO[C@@H](CN(C)Cc2ccc3c(c2)OCO3)[C@H](C)CN([C@@H](C)CO)C(=O)c2cc(NS(=O)(=O)c3ccc(Cl)cc3)ccc2O1,3,30,1,-4,.
C[C@@H]1CN([C@H](C)CO)S(=O)(=O)c2ccc(C3=CCCC3)cc2O[C@H]1CN(C)C(=O)c1cnccn1,.,.,.,-9,.
C[C@H]1CN([C@@H](C)CO)C(=O)c2ccccc2-c2ccccc2CO[C@@H]1CN(C)C(=O)Nc1ccccc1C(F)(F)F,-7,-4,-2,5,.
